Tn7 DDE FP: disrupts Tn7 cyclic peptide binding to fibrin D-Dimer-E complex; P02675; FP displacement of FITC-Tn7 peptide from fibrin DD(E); 0% = median of compound wells per plate; inhibition, % at 8.3 µM; 0.13% of 370,000 active; AID 720508;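 active means inhibition above the mean of compounds falling within the control limits plus 3 SD of them, cut at about 14% in these data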
Target sequence (P02675 whole entry, looked up): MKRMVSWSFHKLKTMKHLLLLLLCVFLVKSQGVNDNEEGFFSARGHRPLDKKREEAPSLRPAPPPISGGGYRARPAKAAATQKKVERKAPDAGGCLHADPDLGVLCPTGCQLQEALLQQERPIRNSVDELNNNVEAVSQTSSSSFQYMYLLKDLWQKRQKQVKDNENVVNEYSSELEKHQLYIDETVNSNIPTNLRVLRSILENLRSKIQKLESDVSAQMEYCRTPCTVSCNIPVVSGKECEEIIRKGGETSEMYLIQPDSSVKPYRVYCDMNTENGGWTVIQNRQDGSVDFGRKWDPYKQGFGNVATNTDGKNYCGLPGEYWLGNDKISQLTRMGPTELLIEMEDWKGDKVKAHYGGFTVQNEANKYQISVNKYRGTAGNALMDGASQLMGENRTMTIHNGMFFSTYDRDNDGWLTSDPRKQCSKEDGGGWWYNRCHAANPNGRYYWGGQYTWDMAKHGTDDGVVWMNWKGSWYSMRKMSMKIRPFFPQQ
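System: human fibrin DD(E); quantity: Fibrin-DD(E) at 2 µM final; also added: fluorescent Tn7 probe at 0.1 µM; compound dosing: single nominal test concentration of 8.3 µM per compound; schedule: 10 min preincubation, 3 h with tracer, room temperature; detection: fluorescence polarization of the labelled Tn7 tracer; repeats: one replicate per compound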
Arrestin-AP2 inh: inhibitors of human beta-arrestin and AP2 interaction. 0.31% of 340,000 active. FITC-arrestin peptide / GST-AP2 beads, flow cytometry; AP2 beta2 appendage carries R879A mutation. inhibition, % at 10 µM;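 active means inhibition above a set limit, near 3 SD of compounds lacking own fluorescence, cut at about 54% in these data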
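Assay system: GST-AP2 R879A bound to glutathione beads, E. coli-expressed; Medium: PBS with 0.05% Tween 20 and 0.1% BSA; Also added: fluorescein-tagged arrestin peptide at 50 nM final; Timing: 12 min plus 1 h, RT; Measured by: flow cytometry, FL1 (488/535 nm); Evaluation: percent drop in bead-associated FITC signal.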
CAL PDZ FP-1: CAL PDZ (human) peptide binding inhibition; inhibition, % at 24.9 µM; 0.92% of 300,000 active; purified CAL PDZ, TMR-peptide fluorescence polarization, 1 h; AID 602252; Q9HD26;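 active means mean inhibition of at least 30% with at least half of replicates also reaching 30%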
DDE Tn6 FP inh: disrupts Tn6 cyclic peptide binding to fibrin D-Dimer-E complex; P02675; Fibrin DD(E) TRITC-Tn6 fluorescence polarization displacement; inhibition, % at 8.3 µM; 0.21% of 370,000 active;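 active means inhibition above a per-campaign cutoff: mean of compounds within control limits plus 3 SD, cut at about 15% in these data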
CAL PDZ FP-2: inhibitors of human CAL PDZ peptide binding; Q9HD26; purified CAL PDZ, TMR-peptide fluorescence polarization, 1 h; inhibition, % at 20 µM; 0.02% of 330,000 active;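 active means highest replicate inhibition of at least 40%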
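Assay system – tagged CAL PDZ protein CerCALP, purified · Timing – 1 h at RT · Compound – single point, 20 µM · Measured by – fluorescence polarization from S- and P-plane intensities, G-factor corrected · Evaluation – inhibition from polarization loss · Probe or stimulus – TMR reporter peptide T*-PRC34 · Buffer or medium – pH 7.4 phosphate-saline buffer, reducing agent, detergent, IgG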
Numbers stand for hits; – = inactive; · = no result given. Sampled rows, rich in hits. Any-hit rate of the full collection: about 1.4%.

SMILES	Tn7 DDE FP	Arrestin-AP2 inh	CAL PDZ FP-1	DDE Tn6 FP inh	CAL PDZ FP-2
NS(=O)(=O)c1ccc(CNC(=O)/C=C/c2c(F)cccc2Cl)cc1	–	–	70	–	–
O=C(COC(=O)CN1C(=O)c2ccccc2C1=O)Nc1ccc(S(=O)(=O)N2CCCC2)cc1	–	–	35	–	·
Cc1nn2c(-c3ccc(S(=O)(=O)N4CCN(CCO)CC4)o3)nnc2c2ccccc12	–	–	–	–	–
CC(O)c1cccc(NC(=O)CC(c2ccccc2)c2ccccc2)c1 (stereo not given)	–	–	–	–	–
CC(=O)Nc1ccc2c(c1)C(=O)c1ccccc1C2=O	–	–	–	–	–
CCCNC(=O)c1onc(CSc2ccc(F)cc2)c1C(=O)NCCOC	–	–	–	–	–
FC(F)(F)Oc1ccc(Cn2ccc3ccc(-c4ccc5ccn(Cc6ccccc6)c5c4)cc32)cc1	–	·	·	–	·
O=C(CC(c1ccccc1)c1ccccc1)Nc1ccncc1	–	–	81	–	–
CCNC(=O)NC(=O)c1csc([N+](=O)[O-])c1	–	–	41	–	–
Cc1cc(C)nc(NCC(O)CNc2ccccc2C)n1 (stereo not given)	–	–	62	–	–
COc1ccc(CN2CCC(CNC(=O)NC3CCCC3)CC2)cc1	–	·	·	–	·
CC(=O)c1cnc(N(C)C)s1	–	–	–	–	–
COc1ccc(NS(=O)(=O)c2cccc(C(=O)N3CCCC(C)C3)c2)cc1 (stereo not given)	–	–	–	–	–
C[C@@H]1OCN(C)[C@H]2C[C@H]3c4[nH]c5cccc(-c6ccc7c(c6)OCO7)c5c4CCN3C[C@@H]12	–	·	·	–	·
C/C=C/C=C/C(=O)N1C[C@H](C)N(C)C[C@H]1C	–	·	·	–	·
CC(=O)OC12CCCN(C1)/C(=C/c1ccccc1)C2 (stereo not given)	–	·	·	–	·
O=C1NC(=O)C(CSc2ccccc2)(c2ccccc2)N1 (stereo not given)	–	–	42	–	–
CC(=O)c1cccc(NC(=O)C2CC(=O)N(C3CCCC3)C2)c1 (stereo not given)	–	–	–	–	–
CC(C)NC(=O)NC1CCN(CC(=O)Nc2ccc3c(c2)OCCO3)CC1	–	·	·	–	·
[O-][n+]1ccccc1C(O)CSc1ccccc1 (stereo not given)	–	·	·	–	·
Cc1cccc(NC(=S)NCc2ccc3c(c2)OCO3)c1C	–	–	50	–	–
CCC(CC)C(=O)Nc1cccc(C(=O)Nc2ccc(S(N)(=O)=O)cc2)c1	–	–	–	–	–
CC1(C)C2CC=C(/C=N/NC(=O)c3ccc(O)cc3)C1C2 (stereo not given)	–	–	78	–	–
CCSc1ccc(C(=O)Nc2ccc(Br)cn2)cc1[N+](=O)[O-]	–	–	39	–	–
O=C(NCc1cccc(Cl)c1)C1CCC(=O)N(CCCN2CCCC2=O)C1 (stereo not given)	–	–	70	–	–
SMILES	Tn7 DDE FP	Arrestin-AP2 inh	CAL PDZ FP-1	DDE Tn6 FP inh	CAL PDZ FP-2
Cc1c(Cl)cccc1NC(=S)N(CCN(C)C)C(C)c1ccccn1 (stereo not given)	–	–	81	–	–
COCn1c(-c2ccc(OC)cc2)nc2ccccc21	–	–	107	–	·
CCCc1c(C)nc(N2CCN(c3ccccc3OC)CC2)[nH]c1=O	–	–	55	–	–
Cc1ccc(-n2c(Cc3cccs3)nnc2SCC(=O)Nc2ccc(OCc3ccccc3)cc2)cc1	–	·	·	–	·
O=C(c1cc(Cl)ccc1F)N1CCCC(Nc2ccc3c(c2)OCCO3)C1 (stereo not given)	–	–	37	–	–
CC(=O)NC(=S)Nc1cc(C(=O)O)ccc1Cl	–	–	116	–	–
Cc1ccnc(SCC(=O)Nc2sccc2C#N)n1	–	–	39	–	–
Cc1cccc(NC(=O)C2CCCN(C(=O)Nc3ccc(F)cc3)C2)c1 (stereo not given)	–	–	44	–	–
CC(C)c1c(Cl)c(O)c(-c2ccccc2)c(=O)n1-c1ccc(F)cc1	–	–	38	–	–
Cc1cc2c3c([nH]c2cc1S(=O)(=O)NCc1ccc(CN2CCCCCC2)o1)CC(C)(C)CC3=O	–	–	46	–	–
CCC(=O)N1CCC(C(=O)NC2CCCc3ccccc32)CC1 (stereo not given)	–	·	·	–	·
COc1ccc(OC)c(C(=O)COC(=O)c2cccnc2SC)c1	–	–	35	–	–
CN(C)c1ccc(NC(=O)NC2CCCCN(Cc3cccc(Cl)c3)C2=O)cc1 (stereo not given)	–	·	·	–	·
Cc1ccc(S(=O)(=O)NCCNc2ccc(Br)c(C)c2)cc1	–	–	39	–	–
CC1=C(C(N)=O)C(c2ccc(Cl)cc2Cl)n2ncnc2N1 (stereo not given)	–	–	38	–	–
CCN(c1ccccc1)S(=O)(=O)c1ccc(C(=O)N2CCN(c3ccccc3)CC2)cc1	–	–	85	–	–
O=C(NCc1ccc(Cl)cc1)c1ccc(CNc2c(N3CCOCC3)c(=O)c2=O)cc1	–	–	69	–	–
C[C@@H]1OC(c2ccccc2)N(C)[C@H]2C[C@H]3c4[nH]c5cccc(-c6ccccc6)c5c4CCN3C[C@@H]12 (stereo not given in full)	–	·	·	–	·
O=C(N[C@@H](Cc1cccnc1)C(=O)N1CCC[C@H]1C(=O)NCCc1ccccc1Cl)c1ccc(Cl)cc1Cl	–	·	·	–	·
Cc1ccc(C(c2nnnn2C2CCCCC2)N2CCc3ccccc32)cc1 (stereo not given)	–	–	74	–	–
O=C(Nc1ccccc1Cl)c1cc(S(=O)(=O)N2CCCCC2)ccc1N1CCOCC1	–	–	–	–	–
CCc1ccc(N2C(=O)C[C@@](C#N)(C(=O)OC)[C@H]2c2ccccc2)cc1	–	·	·	–	·
CC(C)C[C@H]1COc2cccc(F)c2S(=O)(=O)N1Cc1cn(Cc2ccco2)nn1	–	·	·	–	·
O=C(NCCc1cccc(F)c1)C1CCC(=O)N(C2CCCCCC2)C1 (stereo not given)	–	–	·	–	–
O=C(Nc1cccc(C(F)(F)F)c1)Oc1ccc(Cl)c2cccnc12	–	–	35	–	–
SMILES	Tn7 DDE FP	Arrestin-AP2 inh	CAL PDZ FP-1	DDE Tn6 FP inh	CAL PDZ FP-2
O=C(COC(=O)c1cccc(OC(F)F)c1)NC1CCCC1	–	–	42	–	·
CC(=O)NC(Cc1ccccc1)C(=O)O (stereo not given)	–	–	–	–	–
O=C(NCc1cccc(F)c1)C1CCC(=O)N(C2CCCC2)C1 (stereo not given)	–	–	84	–	–
COC(=O)c1ccc(CSc2nnc3nc(C)cc(C)n23)cc1	–	–	33	–	–
O=C1OC(CO)CN1Cc1ccccc1 (stereo not given)	–	–	58	–	·
O=C1NC(=O)C2(N1)C(=O)c1cccc3cccc2c13 (stereo not given)	–	·	·	39	·
CCN(CC)C(=O)CC[C@@H]1CC[C@]2(CCCN(C(=O)c3ccco3)C2)O1	–	·	·	–	·
CCN(CC)C(=O)Oc1ccc(Cl)c2cccnc12	–	–	–	–	–
